Measurements as given in ChEMBL document CHEMBL1932938, “From COX-2 inhibitor nimesulide to potent anti-cancer agent: synthesis, in vitro, in vivo and pharmacokinetic evaluation” (Eur J Med Chem, 2012).
The source made the active and inactive calls. The rule behind the calls is not given here.

Experiments:
[1] = Apparent volume of distribution during terminal phase in Sprague-Dawley rat at 20 mg/kg, ip; assay type: ADME, organism-based; set-up: dose 20 mg/kg, route intraperitoneal; conditions: in vivo, read-out: Vz/F
Procedure, shortened: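 Male Sprague–Dawley rats (300–350 g), n=3, fasted overnight with water available, given a single 20 mg/kg i.p. dose in PBS with 0.1% Tween80 and 20% DMSO. Blood drawn into heparinized tubes at 0, 0.25, 0.5, 1, 2, 4, 8 and 24 h. Plasma measured by LC-MS/MS against an internal standard. Parameters from non-compartmental analysis.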

SF-295 = experiment: Growth inhibition of human SF295 cells after 48 hrs by SRB assay; assay type: functional
SK-BR-3 [2] = experiment: Cell cycle arrest in human SK-BR-3 cells assessed as accumulation at S phase at 0.25 uM after 6 hrs using propidium iodide staining by FACS analysis; assay type: functional
HOP-92 = experiment: Growth inhibition of human HOP92 cells after 48 hrs by SRB assay; assay type: functional
SK-BR-3 [3] = experiment: Cell cycle arrest in human SK-BR-3 cells assessed as accumulation at Sub-G1 phase at 0.50 uM after 3 hrs using propidium iodide staining by FACS analysis; assay type: functional
SK-BR-3 [4] = experiment: Cell cycle arrest in human SK-BR-3 cells assessed as accumulation at S phase at 0.25 uM after 12 hrs using propidium iodide staining by FACS analysis; assay type: functional
SK-BR-3 [5] = experiment: Cell cycle arrest in human SK-BR-3 cells assessed as accumulation at G1 phase at 0.10 uM after 6 hrs using propidium iodide staining by FACS analysis; assay type: functional
Procedure, shortened: (§1)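 SKBR-3 cells in RPMI1640 with 10% heat-inactivated FBS at 37 °C and 5% CO₂ were treated for the stated times. Cells were fixed overnight in 70% EtOH at −20 °C, then stained with propidium iodide buffer (38 mM sodium citrate pH 7.5, 69 µM PI, 120 µg/mL RNase A) for 15 min at room temperature in the dark. Up to 1×10⁴ gated cells were analyzed by flow cytometry, giving percent distribution per phase.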

SK-BR-3 [6] = experiment: Cell cycle arrest in human SK-BR-3 cells assessed as accumulation at Sub-G1 phase at 5 uM after 24 hrs using propidium iodide staining by FACS analysis; assay type: functional
SK-BR-3 [7] = experiment: Cell cycle arrest in human SK-BR-3 cells assessed as accumulation at S phase at 5 uM after 24 hrs using propidium iodide staining by FACS analysis; assay type: functional
HCT-116 = experiment: Growth inhibition of human HCT116 cells after 48 hrs by SRB assay; assay type: functional
NCI-H460 = experiment: Growth inhibition of human NCI-H460 cells after 48 hrs by SRB assay; assay type: functional
DU-145 = experiment: Growth inhibition of human DU145 cells after 48 hrs by SRB assay; assay type: functional
SK-MEL-5 = experiment: Growth inhibition of human SK-MEL-5 cells after 48 hrs by SRB assay; assay type: functional
SK-BR-3 [8] = experiment: Cell cycle arrest in human SK-BR-3 cells assessed as accumulation at G2/M phase at 0.25 uM after 3 hrs using propidium iodide staining by FACS analysis; assay type: functional; procedure, shortened: as §1
Malme-3M = experiment: Growth inhibition of human MALME-3M cells after 48 hrs by SRB assay; assay type: functional
SK-BR-3 [9] = experiment: Cell cycle arrest in human SK-BR-3 cells assessed as accumulation at S phase at 0.25 uM after 3 hrs using propidium iodide staining by FACS analysis; assay type: functional
HT-29 = experiment: Antitumor activity against human HT-29 cells xenografted in BALB/c athymic nu/nu mouse assessed as decrease in tumor size at 5 mg/kg/day, ip administered 5 times per week for 3 weeks; assay type: functional, organism-based
Procedure, shortened: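 Athymic BALB/c nu/nu mice received s.c. HT29 cells in Matrigel, 200 µL per site at two flank sites. Treatment started at ~200 mm³: 5 mg/kg/d i.p., five times weekly for three weeks, in 1% DMSO/sesame oil; controls got vehicle. Three mice per group. Tumors were measured twice weekly by caliper, volume = width²×length/2. Tumors were excised and weighed at the end.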

SK-BR-3 [10] = experiment: Cell cycle arrest in human SK-BR-3 cells assessed as accumulation at G1 phase at 0.50 uM after 12 hrs using propidium iodide staining by FACS analysis; assay type: functional; procedure, shortened: as §1
UACC-62 = experiment: Growth inhibition of human UACC62 cells after 48 hrs by SRB assay; assay type: functional
ACHN = experiment: Growth inhibition of human ACHN cells after 48 hrs by SRB assay; assay type: functional
MDA-MB-468 = experiment: Growth inhibition of human MDA-MB-468 cells after 48 hrs by SRB assay; assay type: functional
SW-620 = experiment: Growth inhibition of human SW620 cells after 48 hrs by SRB assay; assay type: functional
SK-BR-3 [11] = experiment: Cell cycle arrest in human SK-BR-3 cells assessed as accumulation at G1 phase at 5 uM after 12 hrs using propidium iodide staining by FACS analysis; assay type: functional; procedure, shortened: as §1
RXF 393 = experiment: Growth inhibition of human RXF393 cells after 48 hrs by SRB assay; assay type: functional
SK-MEL-2 = experiment: Growth inhibition of human SK-MEL-2 cells after 48 hrs by SRB assay; assay type: functional
SK-BR-3 [12] = experiment: Cell cycle arrest in human SK-BR-3 cells assessed as accumulation at G1 phase at 5 uM after 3 hrs using propidium iodide staining by FACS analysis; assay type: functional; procedure, shortened: as §1
SK-BR-3 [13] = experiment: Cell cycle arrest in human SK-BR-3 cells assessed as accumulation at G1 phase at 0.25 uM after 3 hrs using propidium iodide staining by FACS analysis; assay type: functional; procedure, shortened: as §1
SK-BR-3 [14] = experiment: Cell cycle arrest in human SK-BR-3 cells assessed as accumulation at Sub-G1 phase at 0.10 uM after 24 hrs using propidium iodide staining by FACS analysis; assay type: functional
SK-BR-3 [15] = experiment: Cell cycle arrest in human SK-BR-3 cells assessed as accumulation at G1 phase at 0.50 uM after 24 hrs using propidium iodide staining by FACS analysis; assay type: functional; procedure, shortened: as §1
SK-BR-3 [16] = experiment: Cell cycle arrest in human SK-BR-3 cells assessed as accumulation at S phase at 0.10 uM after 18 hrs using propidium iodide staining by FACS analysis; assay type: functional; procedure, shortened: as §1
[17] = read-out: LC50 (the source's name)

Question: With Cc1ccc(C)c(COc2cc(NC(=O)c3ccc4c(c3)OCO4)ccc2N(C)S(C)(=O)=O)c1 as the molecule, how does the Vd/F [1] read?
Answer: 2.16 L/kg

Question: What about the “growth inhibition (GI)” value (SF-295) of the same molecule?
Answer: Dose-dependent effect

Question: And the GI50 (SF-295; SF-295, 48 h)?
Answer: 98.3 nM

Question: And the TGI (SF-295; SF-295, 48 h)?
Answer: 626 nM

Question: And the CC50 (SF-295; SF-295, 48 h, read-out: LC50 (the source's name))?
Answer: > 100000 nM

Question: What about the Activity (SK-BR-3 [2]) of the same molecule?
Answer: 14.95%

Question: And the “growth inhibition (GI)” value (HOP-92)?
Answer: Dose-dependent effect

Question: And the GI50 (HOP-92; HOP-92, 48 h)?
Answer: 3220 nM

Question: What about the TGI (HOP-92; HOP-92, 48 h) of the same molecule?
Answer: > 100000 nM

Question: What about the CC50 (HOP-92; HOP-92, 48 h, read-out: LC50 (the source's name)) of the same molecule?
Answer: > 100000 nM

Question: What about the Activity (SK-BR-3 [3]) of the same molecule?
Answer: 3.43%

Question: What about the Activity (SK-BR-3 [4]) of the same molecule?
Answer: 6.14%

Question: And the Activity (SK-BR-3 [5])?
Answer: 71.43%

Question: What about the Activity (SK-BR-3 [6]) of the same molecule?
Answer: 27.62%

Question: What about the Activity (SK-BR-3 [7]) of the same molecule?
Answer: 11.53%

Question: And the “growth inhibition (GI)” value (HCT-116)?
Answer: Dose-dependent effect

Question: And the TGI (HCT-116; HCT-116, 48 h)?
Answer: 1020 nM

Question: What about the CC50 (HCT-116; HCT-116, 48 h, read-out: LC50 (the source's name)) of the same molecule?
Answer: > 100000 nM

Question: And the “growth inhibition (GI)” value (NCI-H460)?
Answer: Dose-dependent effect

Question: And the GI50 (NCI-H460; NCI-H460, 48 h)?
Answer: 184 nM

Question: What about the TGI (NCI-H460; NCI-H460, 48 h) of the same molecule?
Answer: 744 nM

Question: And the CC50 (NCI-H460; NCI-H460, 48 h, read-out: LC50 (the source's name))?
Answer: > 100000 nM

Question: What about the “growth inhibition (GI)” value (DU-145) of the same molecule?
Answer: Dose-dependent effect

Question: And the GI50 (DU-145; DU-145, 48 h)?
Answer: 159 nM

Question: And the TGI (DU-145; DU-145, 48 h)?
Answer: 457 nM

Question: What about the CC50 (DU-145; DU-145, 48 h, read-out: LC50 (the source's name)) of the same molecule?
Answer: > 100000 nM

Question: And the “growth inhibition (GI)” value (SK-MEL-5)?
Answer: Dose-dependent effect

Question: And the GI50 (SK-MEL-5; SK-MEL-5, 48 h)?
Answer: 253 nM

Question: What about the TGI (SK-MEL-5; SK-MEL-5, 48 h) of the same molecule?
Answer: 1650 nM

Question: And the CC50 (SK-MEL-5; SK-MEL-5, 48 h, read-out: LC50 (the source's name))?
Answer: 34100 nM

Question: And the Activity (SK-BR-3 [8])?
Answer: 10.77%

Question: What about the GI50 (Malme-3M) of the same molecule?
Answer: 229 nM

Question: What about the TGI (Malme-3M) of the same molecule?
Answer: > 100000 nM

Question: What about the “growth inhibition (GI)” value (Malme-3M) of the same molecule?
Answer: Dose-dependent effect

Question: What about the CC50 (Malme-3M; [17]) of the same molecule?
Answer: > 100000 nM

Question: What about the Activity (SK-BR-3 [9]) of the same molecule?
Answer: 16.34%

Question: What about the Activity (HT-29) of the same molecule?
Answer: Active

Question: What about the Activity (SK-BR-3 [10]) of the same molecule?
Answer: 63.15%

Question: And the “growth inhibition (GI)” value (UACC-62)?
Answer: Dose-dependent effect

Question: And the GI50 (UACC-62; UACC-62, 48 h)?
Answer: 414 nM

Question: What about the TGI (UACC-62; UACC-62, 48 h) of the same molecule?
Answer: > 100000 nM

Question: And the CC50 (UACC-62; UACC-62, 48 h, read-out: LC50 (the source's name))?
Answer: > 100000 nM

Question: What about the GI50 (ACHN) of the same molecule?
Answer: 687 nM

Question: What about the TGI (ACHN) of the same molecule?
Answer: > 100000 nM

Question: What about the “growth inhibition (GI)” value (ACHN) of the same molecule?
Answer: Dose-dependent effect

Question: And the CC50 (ACHN; [17])?
Answer: > 100000 nM

Question: And the “growth inhibition (GI)” value (MDA-MB-468)?
Answer: Dose-dependent effect

Question: What about the GI50 (MDA-MB-468; MDA-MB-468, 48 h) of the same molecule?
Answer: 155 nM

Question: And the TGI (MDA-MB-468; MDA-MB-468, 48 h)?
Answer: 401 nM

Question: What about the “growth inhibition (GI)” value (SW-620) of the same molecule?
Answer: Dose-dependent effect

Question: What about the GI50 (SW-620; SW-620, 48 h) of the same molecule?
Answer: 112 nM

Question: What about the TGI (SW-620; SW-620, 48 h) of the same molecule?
Answer: > 100000 nM

Question: What about the CC50 (SW-620; SW-620, 48 h, read-out: LC50 (the source's name)) of the same molecule?
Answer: > 100000 nM

Question: What about the Activity (SK-BR-3 [11]) of the same molecule?
Answer: 63.71%

Question: What about the “growth inhibition (GI)” value (RXF 393) of the same molecule?
Answer: Dose-dependent effect

Question: What about the GI50 (RXF 393; RXF 393, 48 h) of the same molecule?
Answer: 128 nM

Question: And the TGI (RXF 393; RXF 393, 48 h)?
Answer: 403 nM

Question: And the “growth inhibition (GI)” value (SK-MEL-2)?
Answer: Dose-dependent effect

Question: What about the GI50 (SK-MEL-2; SK-MEL-2, 48 h) of the same molecule?
Answer: 89.7 nM

Question: What about the TGI (SK-MEL-2; SK-MEL-2, 48 h) of the same molecule?
Answer: 616 nM

Question: And the CC50 (SK-MEL-2; SK-MEL-2, 48 h, read-out: LC50 (the source's name))?
Answer: > 100000 nM

Question: What about the Activity (SK-BR-3 [12]) of the same molecule?
Answer: 69.09%

Question: What about the Activity (SK-BR-3 [13]) of the same molecule?
Answer: 69.63%

Question: And the Activity (SK-BR-3 [14])?
Answer: 11.78%

Question: And the Activity (SK-BR-3 [15])?
Answer: 31.77%

Question: And the Activity (SK-BR-3 [16])?
Answer: 8.71%
